For data set [1], the target named is Human immunodeficiency virus type 1 reverse transcriptase (Human immunodeficiency virus 1, UniProt Q72547). Briefly: Inhibition of recombinant HIV1 reverse transcriptase RNase H expressed in Escherichia coli JM109 using RNA/DNA duplex substrate HTS1 as substrate.
Data set [2] concerns Human immunodeficiency virus 1. Briefly: Antiviral activity against HIV1 infected in human P4R5 cells assessed as reduction in viral infection preincubated with cells for 24 hrs followed by viral infection measured after 48 hrs by fluorescence based MAGI assay. The data set is classed as functional, organism-based. The gist of the method:
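P4R5 indicator cells were seeded at 4 × 10³ per well in DMEM/10% FBS with puromycin. They were pretreated for 24 h with 1% DMSO or a range of compound concentrations, then infected with HIV-1 at an MOI of 1.25 for another 48 h. Cells were lysed and β-galactosidase was read by fluorescence with MUG substrate. EC50 is given as mean ± SD of at least two independent experiments.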

For data set [3], the target named is Human immunodeficiency virus type 1 integrase (Human immunodeficiency virus 1, UniProt Q7ZJM1). Briefly: Inhibition of HIV integrase strand transfer activity expressed in Escherichia coli BL21 (DE3) using 5' biotin ATGTGGAAAATCTCTAGCA primer annealed with ACTGCTAGAGATTTTCCACAT 3' Cy5 template preincubated for 10 mins followed by primer/template addition measured after 30 mins by fluorescence assay. Put shortly: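 Purified HIV integrase in 10 mM HEPES pH 7.5, 10% glycerol, 10 mM MnCl₂, 1 mM DTT, with compounds in duplicate at 0.13–100 (final), 10 min at 25 °C. 500 nM biotin/Cy5 oligo duplex added, 30 min at 37 °C, EDTA quench. Products captured on streptavidin beads, washed, NaOH-denatured, formamide-eluted, read at 635/675.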

Data set [4] is described as follows: Cytotoxicity against human P4R5 cells assessed as reduction in cell viability after 72 hrs by XTT assay. Format: cell-based. Put shortly:
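P4R5 cells seeded at 4 × 10³ per well in DMEM/10% FBS with puromycin ([…]). Cells treated with 1% DMSO or varying compound concentrations for 72 h, then viability read by XTT kit. CC50 = concentration giving 50% cell death, mean from at least two independent experiments.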
On the technique in general: Tetrazolium dyes change colour on reduction, which living cells bring about.

Another data set concerns the target Gag-Pol polyprotein (Human immunodeficiency virus type 1 group M subtype B (isolate HXB2)(HIV-1), UniProt P04585). In words: Inhibition of recombinant HIV1 reverse transcriptase polymerase expressed in Escherichia coli JM109 assessed as decrease in extension of 18 nucleotide DNA primer annealed to 100 nucleotide DNA template measured after 30 mins. More on the design: species or system Human immunodeficiency virus 1. Put shortly:
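18-nt DNA primer annealed to 100-nt DNA template (40 nM) was extended by 20 nM RT with dNTPs in 50 mM Tris pH 7.8, 50 mM NaCl, 1% DMSO, with increasing compound concentrations. Reactions were started with 6 mM MgCl₂, run 30 min at 37 °C, and stopped with EDTA. dsDNA formed was quantified by fluorescent dye (ex/em 504/531 nm), and dose-response data were fitted to a logistic curve.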

Data set [5] is described as follows: Selectivity ratio of CC50 for human P4R5 cells to EC50 for HIV1 infected in human P4R5 cells. Format: toxicity, cell-based. The gist of the method: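 P4R5 indicator cells, 4 × 10³ per well in DMEM/10% FBS with puromycin. […] Cytotoxicity arm: uninfected cells, compound for 72 h, XTT read-out; CC50 is 50% cell death. Each value is mean ± SD of ≥2 independent experiments.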

The term IC50 denotes the point on the concentration scale where inhibition reaches its midpoint. In general, EC50 refers to the concentration needed to bring the measured effect to its halfway point. In general, CC50 refers to the concentration that lowers cell viability or growth by half.

Chain of Human immunodeficiency virus type 1 integrase (Q7ZJM1 whole entry): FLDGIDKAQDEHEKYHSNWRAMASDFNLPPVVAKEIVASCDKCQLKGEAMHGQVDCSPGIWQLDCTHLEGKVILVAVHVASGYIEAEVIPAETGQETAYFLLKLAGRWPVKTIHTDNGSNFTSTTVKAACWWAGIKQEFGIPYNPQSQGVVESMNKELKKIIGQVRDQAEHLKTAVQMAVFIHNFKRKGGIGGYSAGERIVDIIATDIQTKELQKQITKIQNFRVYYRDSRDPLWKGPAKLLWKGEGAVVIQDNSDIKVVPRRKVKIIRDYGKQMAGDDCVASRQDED

For `COc1ccc(-c2ccc(Cc3cc(=O)n(O)c(=O)[nH]3)cc2)cc1F`, the IC50 in data set [1] was 0.0076 µM; in data set [3] it was more than 100 µM; at Gag-Pol polyprotein, more than 10 µM. In data set [2], the EC50 is 11 µM. Further, in data set [4], the CC50 came out at 49 µM. In data set [5], the Ratio CC50/EC50 lay within 4 to 6.

In the case of `O=c1cc(Cc2cccc(-c3cccc(Cl)c3)c2)[nH]c(=O)n1O`, the IC50 in data set [1] was 0.02 µM; in data set [3], more than 100 µM; at Gag-Pol polyprotein, 10 µM. The EC50 in data set [2] is 11 µM. In addition, in data set [4], the CC50 came to 62 µM. The Ratio CC50/EC50 in data set [5] was in the range of 4 to 6.
